Data from PMC8456861 (Transplant International, 2021).
“Also recorded” adds a separate entry of the source. Where two headings read alike, the source gives them in different places.

Assays:
CYP3A4 [1] = details: patients with rheumatoid arthritis; cited from earlier work
[2] = tested on: CYP3A4/CYP3A5‐dependent metabolism; assay type: in vivo, patients (kidney transplant recipients with late ABMR); details: for C0/D ratio: week 12, median [IQR]
CYP2C19 and CYP3A4 = assay: Pantoprazole pharmacokinetics; assay type: in vivo, patients (kidney transplant recipients with late ABMR)
In short: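 20 mg pantoprazole given as an i.v. bolus on day 0, week 12 and week 52. At day 0 and week 12, dosing preceded study injection. EDTA blood was drawn pre-dose and 1, 2, 3, 4, 5 and 6 h after dosing, spun at 2000 g for 10 min at 4°C and stored at −80 °C. Plasma levels measured by HPLC-MS/MS. Noncompartmental Cmax, AUC0-last, AUC0-inf and T1/2 reported as median (IQR); Wilcoxon/Mann–Whitney tests.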

CYP enzymes = details: critically ill patients; cited from earlier work
[3] = earlier studies; cited from earlier work
CYP3A4/CYP3A5 = assay type: in vivo, patients (kidney transplant recipients with late ABMR); details: human, whole blood, C0 level; for C0 at 12 week: week 12, median [IQR]
C‐reactive protein (CRP) = assay: High‐sensitive CRP under clazakizumab; assay type: in vivo, patients (kidney transplant recipients with late ABMR); details: clazakizumab 25 mg s.c. 4‐weekly
In short: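 Serum high-sensitivity CRP measured by latex particle-enhanced immunoturbidimetric assay on an automated analyser (functional sensitivity 0.03 mg/dl). Randomised double-blind design: clazakizumab 25 mg s.c. or 0.9% saline placebo every 4 weeks to week 12, then open clazakizumab 4-weekly to week 52. Data given as median (IQR).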

Liver parameters = assay type: in vivo, patients (kidney transplant recipients with late ABMR); details: ALAT, AST, CHE
[4] = tested on: late antibody‐mediated rejection (ABMR); details: cited from earlier work
CYP3A4 [5] = details: 19 patients with active rheumatoid arthritis; cited from earlier work
[6] = Clazakizumab arm (n = 10), median (IQR)
[7] = Placebo arm (clazakizumab in part B), median (IQR)
[8] = Placebo arm (n = 10), median (IQR)

## tocilizumab: anti‐IL‐6R antibody
CYP3A4 [1]
  effect on CYP activity and simvastatin metabolism: restored diminished CYP activity and substantially enhanced the metabolism of simvastatin

## CO[C@H]1C[C@@H]2CC[C@@H](C)[C@@](O)(O2)C(=O)C(=O)N2CCCC[C@H]2C(=O)O[C@H]([C@H](C)C[C@@H]2CC[C@@H](OCCO)[C@H](OC)C2)CC(=O)[C@H](C)/C=C(\C)[C@@H](O)[C@@H](OC)C(=O)[C@H](C)C[C@H](C)/C=C/C=C/C=C/1C [everolimus]
[2]; single patient, individual course over the study
  decrease in C0/D ratio: approximately 50%

## COc1ccnc(C[S+]([O-])c2nc3ccc(OC(F)F)cc3[nH]2)c1OC (centres unmarked) [pantoprazole]
CYP2C19 and CYP3A4; [6]
  Percent change from day 0 to week 12, AUC0‐inf: 4.0 (−6.4‐80.3) Percent
  Percent change from day 0 to week 12, T1/2: 18.4 (−0.4–23.2) Percent
CYP2C19 and CYP3A4; Clazakizumab arm, median (IQR)
  Percent change from day 0 to week 52, AUC0‐inf: 52.3 (−5.6–64.1) Percent
  Percent change from day 0 to week 52, AUC0‐last: 41.9 (0.4–84.5) Percent
  Percent change from day 0 to week 52, Cmax: 22.5 (1.6‐37.8) Percent
  Percent change from day 0 to week 52, T1/2: 8.8 (−9.7‐56.8) Percent
CYP2C19 and CYP3A4; [7]
  Percent change from day 0 to week 52, AUC0‐inf: 0.72 (−42.7–64.0) Percent
  Percent change from day 0 to week 52, AUC0‐last: 13.6 (−47.2–50.5) Percent
CYP2C19 and CYP3A4; [8]
  Percent change from day 0 to week 12, AUC0‐inf: 13.8 (−17.7‐27.8) Percent
  Percent change from day 0 to week 12, AUC0‐last: 15.6 (−18.7‐31.1) Percent
  Percent change from day 0 to week 12, Cmax: 5.7 (−10.7‐41.3) Percent
  Percent change from day 0 to week 12, T1/2: 0.2 (−14.4‐21.5) Percent
CYP2C19 and CYP3A4; Total (n = 20), median (IQR)
  Percent change from day 0 to week 12, AUC0‐inf: 11.6 (−11.7‐31.4) Percent
  Percent change from day 0 to week 12, AUC0‐last: 10.4 (−8.0‐27.8) Percent
  Percent change from day 0 to week 12, Cmax: 2.1 (−12.2‐26.3) Percent
  Percent change from day 0 to week 12, T1/2: 5.9 (−4.5–23.2) Percent
CYP2C19 and CYP3A4; Total, median (IQR)
  Percent change from day 0 to week 52, AUC0‐inf: 31.9 (−22.5–64.0) Percent
  Percent change from day 0 to week 52, AUC0‐last: 25.3 (−15.9–51.7) Percent
  Percent change from day 0 to week 52, Cmax: 5.5 (−22.1‐33.6) Percent
CYP2C19 and CYP3A4; human, plasma, iv, 20 mg, Cmax, 20 mg i.v., day 0, Total (n = 20), median (IQR)
  Cmax: 1490 ng/mL
CYP2C19 and CYP3A4; human, plasma, iv, 20 mg, T1/2, 20 mg i.v., day 0, Total (n = 20), median (IQR)
  half-life: 64.8 min
CYP enzymes
  half‐life, fold longer than in this study's patients / healthy volunteers: approximately 5 fold
[3]
  half‐life: generally less than two hours
  time to complete absorption: about 12 hours

## C=CC[C@@H]1/C=C(\C)C[C@H](C)C[C@H](OC)[C@H]2O[C@@](O)(C(=O)C(=O)N3CCCC[C@H]3C(=O)O[C@H](/C(C)=C/[C@@H]3CC[C@@H](O)[C@H](OC)C3)[C@H](C)[C@@H](O)CC1=O)[C@H](C)C[C@@H]2OC [tacrolimus]
CYP3A4/CYP3A5; clazakizumab arm (n = 6)
  C0 at 12 week: 7 ng/mL
CYP3A4/CYP3A5; placebo arm (n = 7)
  C0 at 12 week: 6.4 ng/mL
CYP3A4/CYP3A5; baseline, Clazakizumab arm, median (IQR)
  concentration at 0 day: 5.6 ng/mL
[2]; clazakizumab arm (n = 6)
  C0/D ratio: 2.15 [1.13–4.35] ng/ml/mg
[2]; placebo arm (n = 7)
  C0/D ratio: 2.0 [0.73–2.03] ng/ml/mg

B1: clazakizumab: monoclonal anti‐IL‐6 antibody (Vitaeris Inc.), 25 mg subcutaneously at 4‐weekly intervals (antibody, chains of the INN, looked up, V domains shown)
VH: EVQLVESGGGLVQPGGSLRLSCAASGFSLSNYYVTWVRQAPGKGLEWVGIIYGSDETAYATSAIGRFTISRDNSKNTLYLQMNSLRAEDTAVYYCARDDSSDWDAKFNLWGQGTLVTVSS
VL: AIQMTQSPSSLSASVGDRVTITCQASQSINNELSWYQQKPGKAPKLLIYRASTLASGVPSRFSGSGSGTDFTLTISSLQPDDFATYYCQQGYSLRNIDNAFGGGTKVEIK
CYP2C19 and CYP3A4; IL‐6 blockade up to 52 weeks
  impact on pantoprazole pharmacokinetics / CYP‐dependent drug metabolism: no clinically meaningful impact; also recorded: did not enhance CYP‐dependent drug metabolism
C‐reactive protein (CRP)
  effect on CRP levels: suppressed to undetectable levels; also recorded: virtually complete reduction
Liver parameters
  effect on liver parameters: no meaningful effect
[4]; after 3 months
  effect on DSA: significant reduction of DSA
[4]; after prolonged treatment
  effect on ABMR activity (microcirculation inflammation, molecular ABMR scores): modulation of ABMR activity
[4]; over a period of a year
  effect on progression of graft dysfunction: significantly halted the progression of graft dysfunction

B2: sarilumab: anti‐IL‐6R antibody (antibody, chains of the INN, looked up, V domains shown)
VH: EVQLVESGGGLVQPGRSLRLSCAASRFTFDDYAMHWVRQAPGKGLEWVSGISWNSGRIGYADSVKGRFTISRDNAENSLFLQMNGLRAEDTALYYCAKGRDSFDIWGQGTMVTVSS
VL: DIQMTQSPSSVSASVGDRVTITCRASQGISSWLAWYQQKPGKAPKLLIYGASSLESGVPSRFSGSGSGTDFTLTISSLQPEDFASYYCQQANSFPYTFGQGTKLEIK
CYP3A4 [5]
  effect on altered simvastatin exposure: fully reversed
